Assay outcomes from PubChem BioAssay.
Hits are enriched below; roughly 2.9% of the tested compounds scored in any of these assays.
HTRA1 inhibitor – HTRA1 (human) protease inhibition; recombinant HTRA1, FP-rhodamine activity-based probe, fluorescence polarization; Q92743; inhibition, % at 5.96 µM; 340,000 tested, 0.5% active; AID 504803; in the data active = inhibition above about 36%;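 also: 0% = enzyme with DMSO and 100% = wells lacking enzyme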
PRMT1 inh – inhibitors of human PRMT1. recombinant PRMT1, activity-based probe fluorescence polarization. 370,000 tested, 1.3% active. AID 652257. inhibition, % at 2.79 µM;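 active = inhibition above about 21% made by adding two undisclosed values, limit read from the data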
PAD4 inh – blocks human protein arginine deiminase 4. Q9UM07. recombinant PAD4, RCA probe fluorescence polarization. inhibition, % at 6.36 µM. 330,000 tested, 0.41% active. AID 485272;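 active = percent inhibition above a cutoff equal to the mean of all tested compounds plus 3 SD, cut at about 15% in these data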;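 also: 0% = PAD4 with RCA probe and DMSO and 100% = probe without PAD4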
Target sequence (Q9UM07 whole entry, looked up): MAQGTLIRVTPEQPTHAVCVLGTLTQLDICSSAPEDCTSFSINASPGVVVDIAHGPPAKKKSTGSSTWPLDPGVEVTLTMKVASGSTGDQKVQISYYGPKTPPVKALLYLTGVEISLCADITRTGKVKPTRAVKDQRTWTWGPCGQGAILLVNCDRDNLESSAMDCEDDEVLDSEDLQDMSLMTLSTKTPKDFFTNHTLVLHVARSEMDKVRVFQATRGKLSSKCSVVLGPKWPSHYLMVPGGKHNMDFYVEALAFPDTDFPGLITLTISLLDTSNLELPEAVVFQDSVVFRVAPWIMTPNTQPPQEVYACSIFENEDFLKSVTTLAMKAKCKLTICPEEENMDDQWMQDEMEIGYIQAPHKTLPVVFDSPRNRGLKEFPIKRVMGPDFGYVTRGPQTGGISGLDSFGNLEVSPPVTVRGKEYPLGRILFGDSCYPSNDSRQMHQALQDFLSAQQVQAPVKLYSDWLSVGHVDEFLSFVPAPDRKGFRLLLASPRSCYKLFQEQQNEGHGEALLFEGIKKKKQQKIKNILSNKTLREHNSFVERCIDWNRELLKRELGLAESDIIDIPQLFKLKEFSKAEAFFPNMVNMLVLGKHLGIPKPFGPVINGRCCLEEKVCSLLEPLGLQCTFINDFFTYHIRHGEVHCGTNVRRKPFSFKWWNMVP
mABHD4 FP – ABHD4 (mouse) inhibition, primary FP screen | 370,000 tested, 0.54% active | inhibition, % at 8.92 µM | AID 720543 | purified mABHD4, FP-Rh probe fluorescence polarization;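 active = inhibition exceeding the mean over every tested compound plus 3 SD, cut at about 30% in these data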;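 also: 0% = plate median of compound wells and 100% = S159A mutant with DMSO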
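Test system: mABHD4 protein; Read-out basis: % inhibition; Incubation: 45 min + 60 min at 25 °C; Repeats: single replicate; Technique: fluorescence polarization with parallel and perpendicular emission, 525/598 nm; Compound: 8.92 µM, single dose; Benchmarks: full inhibition S159A mutant plus DMSO, zero as sample-well median.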
SIAE primary – inhibitors of human sialic acid acetylesterase SIAE; Q9HAT2; SIAE FP-Rh probe binding, fluorescence polarization; inhibition, % at 9.66 µM; 370,000 tested, 0.69% active;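 active = inhibition above a cutoff: mean of compounds within the control limits plus 3 SD of those, cut at about 17% in these data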;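 also: 0% = plate median of compound wells and 100% = probe without SIAE protein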
TCR CD3 inh – inhibitors of human TCR-CD3 interaction. inhibition, % at 9.4 µM. 360,000 tested, 0.37% active. TAMRA-labeled TCR probe fluorescence, biochemical. AID 651800; in the data active = inhibition above about 19%;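 also: recombinant mutant TCR 2C K166C tagged with TAMRA read by polarization; 0% = receptor in buffer alone and 100% = receptor with positive control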
PRMT1 inh conf – confirmation of human PRMT1 inhibitors; 3,300 tested, 42% active; inhibition, % at 2.79 µM; recombinant His-PRMT1, activity-based probe fluorescence polarization; shares compounds with PRMT1 inh;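 active = mean inhibition across replicates above the hit cutoff derived for the earlier primary screen, cut at about 22% in these data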
An asterisk follows results filed as active; x = not tested or not shown; + = active, no number.

SMILES	HTRA1 inhibitor	PRMT1 inh	PAD4 inh	mABHD4 FP	SIAE primary	TCR CD3 inh	PRMT1 inh conf
CCOC(=O)N1C(=O)C[C@](Sc2ccc(OC)cc2)(C(=O)N2CCOCC2)[C@H]1c1ccc(OC)cc1	x	47.4*	x	-1.6	-0.3	x	43.0*
COc1ccc(C2SCCN2C(=S)Nc2ccc(F)cc2)cc1 (centres undefined)	3.4	57.8*	-6.7	1.1	1.8	10.0	1.8
COC(=O)C(Cc1c[nH]c2ccccc12)NC(=O)c1cccs1 (centres undefined)	-1.6	-0.8	9.0	2.6	0.8	6.7	x
CCOC(=O)c1ccc(NC(=O)NCc2ccc(OC)cc2)cc1	-12.8	-1.1	0.7	-7.0	-0.7	9.2	x
COc1ccc(-n2ccnc(SCC(=O)NCc3ccc(C)cc3)c2=O)cc1Cl	-0.7	35.5*	-7.6	5.0	5.2	6.8	20.9
Cc1[nH]n(-c2ccccc2)c(=O)c1/C=N/NC(=O)c1cccc(F)c1	11.5	-0.7	-6.7	22.4	9.6	-2.5	x
COC(=O)[C@@]1(Sc2ccc(C)cc2)CC(=O)N(C(=O)c2ccccc2)[C@@H]1c1ccccc1	x	67.8*	x	-7.3	-3.4	6.0	77.3*
COc1ccc(-c2nc(NC(=O)c3ccco3)sc2C)cc1	-5.8	2.1	x	-6.2	-1.3	-1.6	x
Cc1ccc2nc(-c3ccco3)c(Cc3ccccc3C(F)(F)F)n2c1	x	33.4*	x	11.2	-1.6	-5.2	19.5
Cc1cccc(-c2cccc3c4c([nH]c23)[C@@H]2C[C@H](N(C)C(=O)c3ccco3)[C@H]([C@H](C)O)CN2CC4)c1	x	2.6	x	-1.8	-7.1	x	x
Cc1ccc(/C=C/C(=O)OCc2nc(N)nc(Nc3ccccc3C)n2)o1	-8.1	34.3*	-0.6	0.8	-1.0	5.7	-5.6
S=c1[nH]c(-c2ccccc2)cn1/N=C/c1cccs1	4.9	45.3*	-2.2	-6.5	-2.3	-0.6	22.1*
Cc1ccc(-c2nc3cnccn3c2Nc2c(C)cccc2C)o1	-0.3	78.7*	0.5	4.3	0.9	5.0	11.3
CNC(=O)COc1ccc(Cl)c2cccnc12	-1.2	-4.2	1.7	5.2	3.6	3.1	x
O=C1CC(c2ccco2)CC(O)=C1C=Nc1cc(Cl)cc(Cl)c1 (centres undefined)	6.0	27.8*	-0.6	27.9	5.1	11.3	13.3
O=C(CSc1nc2ccccc2s1)Nc1cc(S(=O)(=O)N2CCOCC2)ccc1O	1.5	37.7*	4.1	13.1	-70.8	7.7	40.1*
O=C(CC1C(=O)OCC2CCCCN21)Nc1ccccc1C(F)(F)F (centres undefined)	-1.5	47.6*	0.9	9.0	-4.3	-2.1	3.8
CCN(CC)C(=O)CC[C@H]1CC[C@]2(CCCN(S(=O)(=O)c3ccccc3)C2)O1	x	1.0	x	0.8	-1.3	x	x
O=C(CC1SC(=O)N(c2ccccc2)C1=O)Nc1ccc(Cl)cc1 (centres undefined)	-5.8	26.3*	-10.8	-8.6	0.6	-10.8	91.9*
O=C(CNS(=O)(=O)c1ccc(Br)s1)N1CCN(c2ccccn2)CC1	x	-0.8	x	5.1	-1.6	x	x
COc1cc(/C=C2/C(=O)NN(c3cccc(C)c3)C2=O)cc([N+](=O)[O-])c1O	26.4	32.4*	-1.0	28.3	1.0	5.4	18.3
O=S(=O)(NCc1ccccc1)c1ccc(Cl)cc1	-5.8	-2.5	-1.0	3.1	1.2	1.7	x
CC(C)[C@H](NS(=O)(=O)c1ccc(F)cc1F)C(=O)N1CCC[C@H]1C(=O)NCCc1ccccc1Cl	x	3.6	x	-4.0	-0.3	-4.6	x
CCSc1nc(-c2ccco2)ccc1C#N	-18.9	31.5*	-2.7	5.7	-3.0	-11.0	18.2
O=S(=O)(Nc1ccc(O)c(NS(=O)(=O)c2ccccc2)c1)c1ccccc1	7.9	31.2*	-2.4	10.1	4.6	-3.8	12.0
COc1ccccc1-[n+]1c(C)cc(/C=C2\Sc3ccccc3N2C)cc1C	1.4	25.5*	0.5	3.6	8.6	-3.4	-10.2
CC(C)(C)[C@H]1CCC(=O)N([C@H](CSc2ccccc2)Cc2ccccc2)CC1	-16.3	-3.0	-0.7	0.4	-1.4	9.2	x
C(=N\N1CCOCC1)/c1cn(-c2ccccc2)nc1-c1ccccc1	-2.6	96.1*	-4.1	-2.7	-1.9	-2.0	-1.8
